# In paper PMC2190579 (The Journal of Cell Biology, 2001):
# Key:
# P2Y1R (F^119 ↦ R) = P2Y1R (F^119 ↦ R) (Meleagris gallopavo, UniProt P49652, F108R); assay: Calcium mobilization; assay type: cell-based, turkey; settings: read-out: EC50 (for Ca^2+ mobilization); 1321N1 cells; mean ± SEM (n = 3)
# P2Y1R (D^116 ↦ E) = P2Y1R (D^116 ↦ E) (Meleagris gallopavo, UniProt P49652, D105E); assay: Calcium mobilization; assay type: cell-based, turkey; settings: read-out: EC50 (for Ca^2+ mobilization); 1321N1 cells; mean ± SEM (n = 3)
# P2Y1R (wild-type) = P2Y1R (wild-type) (Meleagris gallopavo, UniProt P49652); assay: Calcium mobilization; assay type: cell-based, turkey; settings: read-out: EC50 (for Ca^2+ mobilization); 1321N1 cells; mean ± SEM (n = 3)
# P2Y1R (D^121 ↦ E) = P2Y1R (D^121 ↦ E) (Meleagris gallopavo, UniProt P49652, D110E); assay: Calcium mobilization; assay type: cell-based, turkey; settings: read-out: EC50 (for Ca^2+ mobilization); 1321N1 cells; mean ± SEM (n = 3)
# P2Y2R (wild-type) = assay: Calcium mobilization; assay type: cell-based, human
# [1] = biological target: P2Y2R (D^97 ↦ E), RGE mutant (Homo sapiens, UniProt P41231, D97E); assay: Calcium mobilization; assay type: cell-based; settings: 1321N1 cells
# wild-type P2Y2R [2] = assay: ERK1/2 phosphorylation in 1321N1 transfectants; assay type: cell-based, human
# Procedure, shortened: (§1)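 1321N1 astrocytoma cells stably expressing HA-tagged P2Y2R (retroviral pLXSN, G418-selected) were grown to 80% confluence and serum-starved 24 h at 37°C. They were preincubated 30 min with buffer or 10 μM BAPTA-AM, then given 100 μM UTP. Lysates were run on 7.5% SDS-PAGE and immunoblotted for phospho-p42/p44 ERK1/2. Chemiluminescence was quantitated and normalised by reprobing for total ERK1/2.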
# RGE mutant P2Y2R [3] = assay: FAK phosphorylation in 1321N1 transfectants; assay type: cell-based, human; settings: 1 mM UTP after 30 min preincubation with 10 μM BAPTA-AM
# Procedure, shortened: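 Serum-starved (24 h, 37°C) 1321N1 cells stably expressing HA-tagged P2Y2R constructs were preincubated 30 min with buffer or 10 μM BAPTA-AM, then stimulated with 1 mM UTP. Cells were lysed in RIPA buffer and FAK was immunoprecipitated. Tyrosine phosphorylation was detected by anti-phosphotyrosine immunoblot after 7.5% SDS-PAGE, with chemiluminescence read-out. Three to six experiments.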
# RGE mutant P2Y2R [4] = assay: ERK1/2 phosphorylation in 1321N1 transfectants; assay type: cell-based, human; settings: 100 μM UTP after 30 min preincubation with 10 μM BAPTA-AM
# Procedure, shortened: as §1
# wild-type P2Y2R [5] = assay: FAK phosphorylation in 1321N1 transfectants; assay type: cell-based, human
# K562 cells = assay: Fluorescence-activated cell sorting of integrin surface expression; assay type: cell-based, human; settings: overnight treatment with 100 nM PDBu
# wild-type P2Y2R [6] = assay: IP assay; assay type: cell-based, human; settings: overnight treatment with peptide; not shown
# Procedure, shortened: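 Wild-type P2Y2R 1321N1 transfectants were labelled 24 h with 2 μCi [3H]inositol (20 Ci/mmol) in serum-free, inositol-free DME. Cells were washed and held 30 min at 37°C in 30 mM LiCl buffer, then stimulated 10 min with UTP. Extraction used ice-cold 10% perchloric acid with neutralisation. Inositol phosphates were separated on Dowex columns and counted by liquid scintillation.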
# [7] = tested on: K562 erythroleukemia cells; assay: Ligand-coated bead-binding assay; assay type: cell-based, human; settings: number of beads bound per 100 cells; 1 h at 37°C; mean ± SEM
# [8] = biological target: αVβ3 integrin (human (endogenous in K562)) (UniProt P06756); assay: ligand-coated bead binding to cells
# [9] = biological target: αVβ5 integrin (human (endogenous in K562)) (UniProt P06756); assay: ligand-coated bead binding to cells
# [10] = overnight (18 h) with 100 μM peptide, 10 nM UTP 5 min
# [11] = shorter incubation periods than overnight, not shown
# [12] = overnight (18 h) with 100 μM peptide, 1 μM UTP 5 min
# Chain of P2Y2R (D^97 ↦ E), RGE mutant (P41231 whole entry D97E): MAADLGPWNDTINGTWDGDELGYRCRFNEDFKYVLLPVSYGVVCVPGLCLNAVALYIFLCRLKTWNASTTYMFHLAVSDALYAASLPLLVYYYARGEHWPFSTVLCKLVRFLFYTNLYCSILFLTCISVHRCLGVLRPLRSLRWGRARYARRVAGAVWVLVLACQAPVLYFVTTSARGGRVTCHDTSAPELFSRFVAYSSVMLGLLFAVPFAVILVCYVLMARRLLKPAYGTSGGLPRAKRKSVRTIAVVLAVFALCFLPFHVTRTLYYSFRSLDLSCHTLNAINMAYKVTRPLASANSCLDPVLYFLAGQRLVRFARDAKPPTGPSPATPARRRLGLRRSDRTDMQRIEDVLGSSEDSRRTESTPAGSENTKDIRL
# Chain of P2Y1R (D^121 ↦ E) (P49652 whole entry D110E): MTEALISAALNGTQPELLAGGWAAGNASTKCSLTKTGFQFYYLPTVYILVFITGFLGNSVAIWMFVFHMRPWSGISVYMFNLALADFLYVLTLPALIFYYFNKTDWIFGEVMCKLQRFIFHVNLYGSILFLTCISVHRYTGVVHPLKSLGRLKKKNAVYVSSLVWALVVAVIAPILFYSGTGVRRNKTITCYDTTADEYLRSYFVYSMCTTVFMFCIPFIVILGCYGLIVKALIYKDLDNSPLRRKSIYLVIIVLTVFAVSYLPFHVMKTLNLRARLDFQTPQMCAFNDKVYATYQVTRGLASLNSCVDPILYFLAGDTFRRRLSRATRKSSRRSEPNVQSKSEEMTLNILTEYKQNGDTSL
# Chain of P2Y1R (F^119 ↦ R) (P49652 whole entry F108R): as the sequence (P49652 whole entry D110E) above, with F108R, E110D counted along it
# Chain of P2Y1R (D^116 ↦ E) (P49652 whole entry D105E): as the sequence (P49652 whole entry D110E) above, with D105E, E110D counted along it
# Chain of P2Y1R (wild-type) (P49652 whole entry): as the sequence (P49652 whole entry D110E) above, with E110D counted along it
# Chain of αVβ5 integrin (human (endogenous in K562)) (P06756 31-1048, chain 1 of 2): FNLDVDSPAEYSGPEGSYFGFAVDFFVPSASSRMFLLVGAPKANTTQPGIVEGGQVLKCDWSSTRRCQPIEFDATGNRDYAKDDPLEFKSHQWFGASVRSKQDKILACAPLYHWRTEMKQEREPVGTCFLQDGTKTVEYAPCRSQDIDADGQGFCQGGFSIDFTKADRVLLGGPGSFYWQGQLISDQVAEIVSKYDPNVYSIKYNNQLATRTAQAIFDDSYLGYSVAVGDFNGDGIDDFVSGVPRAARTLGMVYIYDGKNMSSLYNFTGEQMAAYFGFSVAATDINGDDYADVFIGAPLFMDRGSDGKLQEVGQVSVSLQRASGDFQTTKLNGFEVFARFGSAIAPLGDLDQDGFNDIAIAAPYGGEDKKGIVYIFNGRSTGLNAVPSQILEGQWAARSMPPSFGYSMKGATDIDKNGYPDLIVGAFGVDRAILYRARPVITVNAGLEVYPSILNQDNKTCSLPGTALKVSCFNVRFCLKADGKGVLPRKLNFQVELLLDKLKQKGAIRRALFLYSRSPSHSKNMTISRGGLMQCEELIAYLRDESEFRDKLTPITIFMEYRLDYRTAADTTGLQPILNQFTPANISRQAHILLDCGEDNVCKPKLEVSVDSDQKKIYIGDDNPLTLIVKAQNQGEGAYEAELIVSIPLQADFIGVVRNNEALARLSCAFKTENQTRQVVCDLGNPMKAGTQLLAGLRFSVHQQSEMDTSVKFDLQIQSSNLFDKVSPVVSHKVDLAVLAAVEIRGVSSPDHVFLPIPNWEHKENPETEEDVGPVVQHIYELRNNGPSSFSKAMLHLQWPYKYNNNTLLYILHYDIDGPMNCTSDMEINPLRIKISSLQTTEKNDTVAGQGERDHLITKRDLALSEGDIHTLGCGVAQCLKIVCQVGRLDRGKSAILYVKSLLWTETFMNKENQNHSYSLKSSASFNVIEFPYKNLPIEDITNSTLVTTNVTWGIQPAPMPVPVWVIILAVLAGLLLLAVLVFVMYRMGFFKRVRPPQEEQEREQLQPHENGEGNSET
# Chain of αVβ5 integrin (human (endogenous in K562)) (P18084 24-799, chain 2 of 2, further chain): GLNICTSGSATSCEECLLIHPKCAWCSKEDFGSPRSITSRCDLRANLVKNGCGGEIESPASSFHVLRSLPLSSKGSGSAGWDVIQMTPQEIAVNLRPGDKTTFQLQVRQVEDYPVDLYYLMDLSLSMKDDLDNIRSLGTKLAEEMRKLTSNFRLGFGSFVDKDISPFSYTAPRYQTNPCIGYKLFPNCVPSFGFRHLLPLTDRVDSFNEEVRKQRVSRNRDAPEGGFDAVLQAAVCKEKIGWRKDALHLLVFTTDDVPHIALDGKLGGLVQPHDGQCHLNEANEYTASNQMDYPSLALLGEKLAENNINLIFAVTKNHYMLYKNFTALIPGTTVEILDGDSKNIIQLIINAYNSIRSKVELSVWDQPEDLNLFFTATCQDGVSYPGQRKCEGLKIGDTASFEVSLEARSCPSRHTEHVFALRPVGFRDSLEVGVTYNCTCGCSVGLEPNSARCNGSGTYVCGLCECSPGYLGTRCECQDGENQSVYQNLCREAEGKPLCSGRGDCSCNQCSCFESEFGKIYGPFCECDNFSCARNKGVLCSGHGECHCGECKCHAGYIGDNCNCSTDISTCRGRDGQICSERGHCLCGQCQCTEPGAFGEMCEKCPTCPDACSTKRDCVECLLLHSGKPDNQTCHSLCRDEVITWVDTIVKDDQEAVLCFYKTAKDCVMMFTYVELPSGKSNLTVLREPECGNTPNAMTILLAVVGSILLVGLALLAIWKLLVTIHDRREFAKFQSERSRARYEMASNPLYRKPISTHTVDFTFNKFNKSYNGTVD
# Chain of αVβ3 integrin (human (endogenous in K562)) (P06756 31-1048, chain 1 of 2): as the sequence (P06756 31-1048, chain 1 of 2) above
# Chain of αVβ3 integrin (human (endogenous in K562)) (P05106 27-788, chain 2 of 2, further chain): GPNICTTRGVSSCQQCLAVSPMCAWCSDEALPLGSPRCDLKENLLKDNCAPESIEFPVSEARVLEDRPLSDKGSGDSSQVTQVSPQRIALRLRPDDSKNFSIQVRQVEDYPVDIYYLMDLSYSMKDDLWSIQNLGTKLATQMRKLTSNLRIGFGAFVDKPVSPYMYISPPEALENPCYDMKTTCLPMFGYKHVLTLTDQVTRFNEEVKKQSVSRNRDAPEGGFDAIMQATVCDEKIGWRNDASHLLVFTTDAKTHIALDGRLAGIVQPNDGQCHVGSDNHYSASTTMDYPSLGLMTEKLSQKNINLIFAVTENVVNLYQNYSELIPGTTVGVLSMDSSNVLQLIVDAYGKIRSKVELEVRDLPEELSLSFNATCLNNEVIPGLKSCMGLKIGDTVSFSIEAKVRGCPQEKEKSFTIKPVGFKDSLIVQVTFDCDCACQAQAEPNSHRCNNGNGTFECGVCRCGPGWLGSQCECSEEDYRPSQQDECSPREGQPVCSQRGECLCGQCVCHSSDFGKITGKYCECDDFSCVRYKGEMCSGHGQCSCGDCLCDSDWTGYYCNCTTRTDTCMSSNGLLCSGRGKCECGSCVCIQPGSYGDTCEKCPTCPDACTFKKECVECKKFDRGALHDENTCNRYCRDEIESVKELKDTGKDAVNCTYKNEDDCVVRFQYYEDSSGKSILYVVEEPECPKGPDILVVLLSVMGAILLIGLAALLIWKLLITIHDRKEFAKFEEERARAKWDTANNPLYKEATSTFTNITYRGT
molecule,measurement,setting,value
Nc1ncnc2c1ncn2[C@@H]1O[C@H](COP(=O)(O)OP(=O)(O)O)[C@@H](O)[C@H]1O [ADP],EC50,P2Y1R (F^119 ↦ R),2020 ± 270 nM
same,EC50,P2Y1R (D^116 ↦ E),60 ± 10 nM
same,EC50,P2Y1R (wild-type),60 ± 10 nM
same,EC50,P2Y1R (D^121 ↦ E),80 ± 10 nM
Nc1ncnc2c1ncn2[C@@H]1O[C@H](COP(=O)(O)OP(=O)(O)OP(=O)(O)O)[C@@H](O)[C@H]1O [ATP],EC50,"P2Y2R (wild-type); read-out: EC50 (for Ca^2+ mobilization), 1321N1 cells, mean ± SEM (n = 3)",850 ± 130 nM
same,EC50,"[1]; read-out: EC50 (for Ca^2+ mobilization), mean ± SEM (n = 3)",785 ± 125 µM
"O=C(O)CN(CC(=O)O)c1ccccc1OCCOc1ccccc1N(CC(=O)O)CC(=O)O [BAPTA, 1,2-bis(2-aminophenoxy)ethane-N,N,N′,N′-tetraacetic acid]",Effect on UTP-induced ERK1/2 phosphorylation,wild-type P2Y2R [2]; 100 μM UTP after 30 min preincubation with 10 μM BAPTA-AM,partially inhibited
same,Effect on UTP-induced FAK phosphorylation,RGE mutant P2Y2R [3],inhibited
same,Effect on UTP-induced ERK1/2 phosphorylation,RGE mutant P2Y2R [4],not affected
same,Effect on UTP-induced FAK phosphorylation,wild-type P2Y2R [5]; 1 mM UTP after 30 min preincubation with 10 μM BAPTA-AM,inhibited
"CCCC(=O)O[C@@H]1[C@@H](C)[C@@]2(O)[C@@H](C=C(CO)C[C@]3(O)C(=O)C(C)=C[C@@H]23)[C@@H]2C(C)(C)[C@]12OC(=O)CCC [PDBu, phorbol dibutyrate]","Fluorescence intensity or percentage of cells stained by antiintegrin antibodies (α5, αVβ5, β3)",K562 cells,did not increase
RGDS,Effect on P2Y2R-mediated ERK1/2 phosphorylation,wild-type P2Y2R [2]; [10],inhibited
same,Effect on P2Y2R-mediated ERK1/2 phosphorylation,wild-type P2Y2R [2]; [11],did not cause inhibition
same,Effect on P2Y2R-mediated Ca^2+ mobilization,"P2Y2R (wild-type); overnight treatment with peptide, not shown",not inhibited
same,Effect on P2Y2R-mediated FAK phosphorylation,wild-type P2Y2R [5]; [12],inhibited
same,Effect on P2Y2R-mediated FAK phosphorylation,wild-type P2Y2R [5]; [11],did not cause inhibition
same,Effect on P2Y2R-mediated IP formation,wild-type P2Y2R [6],not inhibited
RGES,Effect on P2Y2R-mediated ERK1/2 phosphorylation,wild-type P2Y2R [2]; [10],no effect
same,Effect on P2Y2R-mediated FAK phosphorylation,wild-type P2Y2R [5]; [12],no effect
fibronectin,AI (adhesion index) of ligand-coated beads bound to K562 cells,[7],318 ± 14
human vitronectin (ligand),"adhesion index (AI, beads bound per 100 K562 cells) (beads bound per 100 cells)",[8],300
same,"adhesion index (AI, beads bound per 100 K562 cells) (beads bound per 100 cells)",[9],300
pertussis toxin,Inhibition of Ca^2+ mobilization,"P2Y2R (wild-type); 200 ng/ml PTX overnight, 1 μM UTP, 1321N1 cells",30%
same,Effect on Ca^2+ mobilization,"[1]; 200 ng/ml PTX overnight, 100 μM UTP",insensitive
"vitronectin: human vitronectin purchased from Calbiochem, coated on latex beads (protein, UniProt P04004 20-478, looked up, coated on latex beads) Vitronectin: DQESCKGRCTEGFNVDKKCQCDELCSYYQSCCTDYTAECKPQVTRGDVFTMPEDEYTVYDDGEEKNNATVHEQVGGPSLTSDLQAQSKGNPEQTPVLKPEEEAPAPEVGASKPEGIDSRPETLHPGRPQPPAEEELCSGKPFDAFTDLKNGSLFAFRGQYCYELDEKAVRPGYPKLIRDVWGIEGPIDAAFTRINCQGKTYLFKGSQYWRFEDGVLDPDYPRNISDGFDGIPDNVDAALALPAHSYSGRERVYFFKGKQYWEYQFQHQPSQEECEGSSLSAVFEHFAMMQRDSWEDIFELLFWGRTSAGTRQPQFISRDWHGVPGQVDAAMAGRIYISGMAPRPSLAKKQRFRHRNRKGYRSQRGHSRGRNQNSRRPSRATWLSLFSSEESNLGANNYDDYRMDWLVPATCEPIQSVFFFSGDKYYRVNLRTRRVDTVDPPYPRSIAQYWLGCPAPGHL",AI (adhesion index) of ligand-coated beads bound to K562 cells,[7],300 ± 28
